Sampled rows, rich in hits. Any-hit rate of the full collection: about 3.5%.
RGS4 act: RGS4 potentiation or activation | AID 463111 | 310,000 tested, 0.92% active | HEK293 M3R/inducible RGS4, carbachol calcium flux Fluo4; active compounds read low | B-score at 10 µM;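 active = B-score of the integrated calcium signal more than 4 SD below the library mean, with starting fluorescence not abnormally high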;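 also: negative B-score means reduced calcium response which marks RGS4 activation or potentiation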
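Assay system: Inducible-RGS4 HEK293 cells carrying M3 receptor | Schedule: Compound preincubation 20 min at room temperature before agonist | Signal: Kinetic calcium fluorescence imaging with Fluo4-AM dye, 2 µM | Read-out basis: B score from integrated fluorescence ratio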
MrgX1 antag: human MrgX1 receptor antagonism, primary screen; 310,000 tested, 1.3% active; B-score at 10 µM; MRGX1-HEK293 calcium flux, Fluo-4, BAM8-22 antagonism; active compounds read low; Q96LB2;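 active = calcium-response B-score plate-corrected more than 3 library SD below zero, starting fluorescence within 5 deviations, no agonist response on first addition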;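 also: peak minus trough fluorescence over baseline after final BAM8-22 challenge near maximal dose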
Target sequence (Q96LB2 whole entry, looked up): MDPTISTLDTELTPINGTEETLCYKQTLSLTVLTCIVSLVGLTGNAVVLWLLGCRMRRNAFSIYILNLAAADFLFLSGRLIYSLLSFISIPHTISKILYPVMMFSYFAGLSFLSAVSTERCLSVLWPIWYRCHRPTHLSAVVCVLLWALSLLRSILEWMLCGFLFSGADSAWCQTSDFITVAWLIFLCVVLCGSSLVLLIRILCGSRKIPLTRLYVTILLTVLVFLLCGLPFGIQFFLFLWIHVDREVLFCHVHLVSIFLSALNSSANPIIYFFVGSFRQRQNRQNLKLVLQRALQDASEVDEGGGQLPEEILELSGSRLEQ
RGS4 inh: inhibitors of human RGS4; HEK293 M3R/RGS4 inducible, Fluo-4 calcium flux; active compounds read high; triggered by carbachol at its EC20; AID 463165; 310,000 tested, 0.45% active; P49798; B-score at 10 µM;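 active = B-score, a plate-corrected calcium signal, over three deviations above library mean, with baseline fluorescence within five deviations of library mean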;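 also: RGS4 expression induced by doxycycline in cells with stable M3 receptor; B-score is computed from the integrated fluorescence ratio over baseline after carbachol; higher B-score means a larger calcium signal and so more RGS4 inhibition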
Target sequence (P49798 whole entry, looked up): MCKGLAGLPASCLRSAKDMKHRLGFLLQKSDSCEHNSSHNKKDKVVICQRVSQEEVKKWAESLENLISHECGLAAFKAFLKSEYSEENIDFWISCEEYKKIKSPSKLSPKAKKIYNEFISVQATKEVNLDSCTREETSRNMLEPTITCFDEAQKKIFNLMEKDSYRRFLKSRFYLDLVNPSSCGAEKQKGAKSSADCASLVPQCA
MrgX1 allo act: human MrgX1 positive allosteric modulation, primary screen | Q96LB2 | MrgX1-HEK293, Fluo-4 calcium flux, FDSS; active compounds read high | B-score at 10 µM | 310,000 tested, 0.63% active | AID 588675;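 active = plate-corrected calcium response at least 3 library SD above typical, normal starting fluorescence, not activating the receptor alone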;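 also: compound read alongside a low EC10 to EC30 dose of BAM8-22 agonist; peak minus trough fluorescence over baseline measured at the second addition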
MrgX1 agonist: human MrgX1 receptor agonism, primary screen; B-score at 10 µM; AID 588627; MrgX1-HEK293 cells, Fluo-4 calcium fluorescence, agonist mode; active compounds read high; Q96LB2; 310,000 tested, 0.44% active;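 active = calcium response B-score plate-corrected fluorescence ratio at least 3 library SD, with starting fluorescence B-score inside 5 SD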
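System: HEK293 cells stably expressing human MrgX1 receptor; Dosing: test compound in the initial addition of three; Schedule: overnight plating, then 30 min 37 °C plus 30 min room-temperature dye loading; Detection: kinetic calcium dye fluorescence, Fluo-4 NW; Controls: per-plate positive and negative controls for Z′ factor.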
Starred values were filed as active, the others as inactive.

What do the screens show for `Cc1cccc(C(=O)Nc2scc(-c3ccc(Br)cc3)c2C(=O)O)c1`?
RGS4 act: inactive; MrgX1 antag: inactive; RGS4 inh: inactive; MrgX1 allo act: inactive; MrgX1 agonist: inactive

Results for Cc1ccccc1CN(CC(=O)Nc1cccc([N+](=O)[O-])c1)S(=O)(=O)c1ccc(Cl)cc1 ?
RGS4 act: -7.25*; MrgX1 antag: inactive; RGS4 inh: inactive; MrgX1 allo act: inactive; MrgX1 agonist: inactive

How did Cc1cc(C)cc(N(CCC#N)C(=O)COC(=O)C2CCN(c3ccc(C(F)(F)F)cn3)CC2)c1 do in these assays?
RGS4 act: -7.02*; MrgX1 antag: inactive; RGS4 inh: inactive; MrgX1 allo act: inactive; MrgX1 agonist: inactive

What do the screens show for `CN1CCCN(S(=O)(=O)c2ccc3ccccc3c2)CC1`?
RGS4 act: inactive; MrgX1 antag: inactive; RGS4 inh: inactive; MrgX1 allo act: inactive; MrgX1 agonist: inactive

How did O=C(C1CCCN1S(=O)(=O)c1ccc(Cl)c(Cl)c1)N1CCCCC1 (centres undefined) do in these assays?
RGS4 act: inactive; MrgX1 antag: inactive; RGS4 inh: inactive; MrgX1 allo act: inactive; MrgX1 agonist: inactive

Results for CN(C)CCCNC(=O)/C(=C/c1ccc(-c2ccc([N+](=O)[O-])cc2)o1)NC(=O)c1ccccc1 ?
RGS4 act: inactive; MrgX1 antag: -5.72*; RGS4 inh: inactive; MrgX1 allo act: inactive; MrgX1 agonist: inactive

What do the screens show for `CSc1ccc(/C=C2\CCn3c2nc2cc(C(=O)O)ccc2c3=O)cc1`?
RGS4 act: inactive; MrgX1 antag: inactive; RGS4 inh: inactive; MrgX1 allo act: inactive; MrgX1 agonist: inactive

Results for Cn1c(-c2ccccc2F)cc2onc(-c3ccccc3)c2c1=O ?
MrgX1 antag: inactive; MrgX1 allo act: inactive; MrgX1 agonist: inactive

Results for Cn1c(SCCC#N)nnc1-c1ccc(F)cc1 ?
RGS4 act: inactive; MrgX1 antag: inactive; RGS4 inh: inactive; MrgX1 allo act: inactive; MrgX1 agonist: inactive

Results for CC(C)CNC(=S)N1CCC(C(=O)c2ccc3c(c2)OCCO3)CC1 ?
RGS4 act: inactive; MrgX1 antag: inactive; RGS4 inh: inactive; MrgX1 allo act: inactive; MrgX1 agonist: inactive

What do the screens show for `COC(=O)CCCCCc1ccc(C(C)=O)s1`?
RGS4 act: inactive; MrgX1 antag: inactive; RGS4 inh: inactive; MrgX1 allo act: inactive; MrgX1 agonist: inactive

What do the screens show for `Cc1cc(C)c(S(=O)(=O)Nc2ccc3c4c(cccc24)CC3)c(C)c1`?
RGS4 act: -7.55*; MrgX1 antag: inactive; RGS4 inh: inactive; MrgX1 allo act: inactive; MrgX1 agonist: inactive

Results for COC(=O)C1=C(C)NC(C)=C(C(=O)OC)C1c1ccccc1[N+](=O)[O-] ?
RGS4 act: -8.5*; MrgX1 antag: inactive; RGS4 inh: inactive; MrgX1 allo act: inactive; MrgX1 agonist: inactive

How did CCN(CC)S(=O)(=O)c1cc(NC(=O)COc2ccc(C#N)cc2OC)ccc1C do in these assays?
RGS4 act: inactive; MrgX1 antag: -6.78*; RGS4 inh: inactive; MrgX1 allo act: inactive; MrgX1 agonist: inactive

How did CCCCNC(=S)N/N=C1\C(=O)c2cccc3cccc1c23 do in these assays?
RGS4 act: inactive; MrgX1 antag: inactive; RGS4 inh: inactive; MrgX1 allo act: inactive; MrgX1 agonist: inactive

How did Cn1c(=O)c(=O)n(C)c2cc(N3CCOCC3)c(NS(=O)(=O)c3ccc([N+](=O)[O-])cc3)cc21 do in these assays?
RGS4 act: inactive; MrgX1 antag: inactive; RGS4 inh: inactive; MrgX1 allo act: 13.8*; MrgX1 agonist: inactive

How did Cn1c(=O)c(Nc2ccc(Cl)cc2)c2c3c(cccc31)C(=O)c1ccccc1-2 do in these assays?
RGS4 act: -7.01*; MrgX1 antag: inactive; RGS4 inh: inactive; MrgX1 allo act: inactive; MrgX1 agonist: inactive

Results for Cc1ccc(N(CC2CO2)S(=O)(=O)c2ccc(C)cc2)cc1 (centres undefined) ?
RGS4 act: inactive; MrgX1 antag: inactive; RGS4 inh: inactive; MrgX1 allo act: inactive; MrgX1 agonist: inactive

How did CC(C)CN(C(=O)COC(=O)/C=C/c1cccs1)c1c(N)n(Cc2ccccc2)c(=O)[nH]c1=O do in these assays?
RGS4 act: inactive; MrgX1 antag: inactive; RGS4 inh: inactive; MrgX1 allo act: inactive; MrgX1 agonist: inactive

How did Cc1ccc(/C=C2\S/C(=N/S(=O)(=O)c3cccs3)NC2=O)cc1 do in these assays?
RGS4 act: inactive; MrgX1 antag: inactive; RGS4 inh: inactive; MrgX1 allo act: 14.1*; MrgX1 agonist: inactive

How did Cc1cc(O)c(C(C)C)cc1N=Nc1ccccc1C(=O)O do in these assays?
RGS4 act: inactive; MrgX1 antag: inactive; RGS4 inh: inactive; MrgX1 allo act: inactive; MrgX1 agonist: inactive

What do the screens show for `CC(=O)N1CC(C)Oc2ccc(S(=O)(=O)Nc3ccc(Cl)cn3)cc21` (centres undefined)?
RGS4 act: inactive; MrgX1 antag: inactive; RGS4 inh: inactive; MrgX1 allo act: inactive; MrgX1 agonist: inactive

What do the screens show for `COc1cc(NC(=O)C2CCN(S(=O)(=O)c3ccc4[nH]c(=O)oc4c3)CC2)cc(OC)c1`?
RGS4 act: inactive; MrgX1 antag: inactive; RGS4 inh: inactive; MrgX1 allo act: inactive; MrgX1 agonist: inactive

How did O=C(Cc1ccccc1)N1CCN=C1SCc1cccc([N+](=O)[O-])c1 do in these assays?
RGS4 act: inactive; MrgX1 antag: inactive; RGS4 inh: inactive; MrgX1 allo act: inactive; MrgX1 agonist: inactive

Results for CCC(C)(C)c1ccc(OCCCC[n+]2ccc(C)cc2)c(C(C)(C)CC)c1 ?
RGS4 act: -9.27*; MrgX1 antag: inactive; RGS4 inh: inactive; MrgX1 allo act: inactive; MrgX1 agonist: inactive

Results for NC(N)=N/N=C/c1ccc(OS(=O)(=O)c2ccccc2)cc1 ?
RGS4 act: -8.4*; MrgX1 antag: inactive; RGS4 inh: inactive; MrgX1 allo act: inactive; MrgX1 agonist: 30.2*

What do the screens show for `Cc1cc(=O)n2c(n1)SCOC2`?
RGS4 act: inactive; MrgX1 antag: inactive; RGS4 inh: inactive; MrgX1 allo act: inactive; MrgX1 agonist: inactive

Results for Cc1ccc(/C=C2/Sc3ccccc3N(CC(=O)NCCCOC(C)C)C2=O)cc1 ?
RGS4 act: inactive; MrgX1 antag: -4.79*; RGS4 inh: inactive; MrgX1 allo act: inactive; MrgX1 agonist: inactive

Results for COc1ccc(Cl)cc1N1C(=O)c2cccnc2C1=O ?
RGS4 act: inactive; MrgX1 antag: inactive; RGS4 inh: inactive; MrgX1 allo act: inactive; MrgX1 agonist: inactive

What do the screens show for `CCN(CC)CCCNC(=O)c1ccc(N2CCCCC2)c(NS(=O)(=O)c2ccc(C)cc2)c1`?
RGS4 act: inactive; MrgX1 antag: inactive; RGS4 inh: inactive; MrgX1 allo act: inactive; MrgX1 agonist: 26.6*

How did CCN(Cc1ccncc1)S(=O)(=O)c1ccc(C(C)=O)cc1 do in these assays?
RGS4 act: inactive; MrgX1 antag: inactive; RGS4 inh: inactive; MrgX1 allo act: inactive; MrgX1 agonist: inactive
